The target of data set [1] is T1, Cytochrome P450 11B2, mitochondrial (Homo sapiens, UniProt P19099).
T1 sequence (P19099 whole entry): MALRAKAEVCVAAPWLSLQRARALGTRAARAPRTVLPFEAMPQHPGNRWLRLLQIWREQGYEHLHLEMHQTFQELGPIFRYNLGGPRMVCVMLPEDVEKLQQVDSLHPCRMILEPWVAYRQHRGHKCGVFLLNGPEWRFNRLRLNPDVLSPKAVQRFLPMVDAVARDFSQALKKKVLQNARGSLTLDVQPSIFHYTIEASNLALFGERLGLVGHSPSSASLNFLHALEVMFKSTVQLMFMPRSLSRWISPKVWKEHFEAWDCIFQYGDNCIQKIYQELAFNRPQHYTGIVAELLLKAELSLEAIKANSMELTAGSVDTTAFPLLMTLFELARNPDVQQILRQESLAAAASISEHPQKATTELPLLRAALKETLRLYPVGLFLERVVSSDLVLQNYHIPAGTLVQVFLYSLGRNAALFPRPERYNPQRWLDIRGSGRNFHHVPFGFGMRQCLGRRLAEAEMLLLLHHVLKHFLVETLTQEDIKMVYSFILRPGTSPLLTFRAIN
As to the kind of experiment: Inhibition of human aldosterone synthase expressed in chinese hamster V79 cells at 500 nM using 11-deoxycorticosterone as substrate. To be noted: read-out: INH.

Data set [2] addresses T2, CYP11B1 (steroid-11beta-hydroxylase) (Homo sapiens, UniProt P15538).
T2 sequence (P15538 whole entry): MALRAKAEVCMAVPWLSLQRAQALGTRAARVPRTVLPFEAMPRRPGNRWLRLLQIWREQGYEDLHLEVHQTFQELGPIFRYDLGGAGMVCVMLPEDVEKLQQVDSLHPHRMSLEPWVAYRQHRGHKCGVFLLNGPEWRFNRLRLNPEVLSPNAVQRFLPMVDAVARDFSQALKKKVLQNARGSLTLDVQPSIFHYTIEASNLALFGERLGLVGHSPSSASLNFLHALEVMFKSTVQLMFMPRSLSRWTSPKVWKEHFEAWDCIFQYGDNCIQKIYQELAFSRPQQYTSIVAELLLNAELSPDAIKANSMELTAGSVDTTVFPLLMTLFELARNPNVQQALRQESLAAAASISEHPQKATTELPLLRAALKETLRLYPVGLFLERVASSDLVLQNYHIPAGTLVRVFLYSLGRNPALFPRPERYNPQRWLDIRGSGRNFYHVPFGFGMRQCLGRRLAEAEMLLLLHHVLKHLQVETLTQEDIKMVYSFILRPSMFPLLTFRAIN
As to the kind of experiment: Inhibition of human steroid-11beta-hydroxylase expressed in chinese hamster V79 cells at 500 nM using 11-deoxycorticosterone as substrate.

Data set [3] has as its target T1, Cytochrome P450 11B2, mitochondrial. As to the kind of experiment: Inhibition of human aldosterone synthase expressed in chinese hamster V79 cells using 11-deoxycorticosterone as substrate. It counts as cell-based.
Data set [4] concerns the target T3, Cytochrome P450 11B1, mitochondrial (Homo sapiens, UniProt P15538).
T3 sequence (P15538 whole entry): T2 sequence (P15538 whole entry)
As to the kind of experiment: Inhibition of human steroid-11beta-hydroxylase expressed in chinese hamster V79 cells using 11-deoxycorticosterone as substrate. The class given is cell-based.

Data set [5] is filed under the species Homo sapiens. As to the kind of experiment: Selectivity ratio of IC50 for human steroid-11beta-hydroxylase to IC50 for human aldosterone synthase.
Data set [6] concerns the target T4, CYP17 (steroid 17-alpha-hydroxylase/17,20 lyase) (Homo sapiens, UniProt P05093).
T4 sequence (P05093 whole entry): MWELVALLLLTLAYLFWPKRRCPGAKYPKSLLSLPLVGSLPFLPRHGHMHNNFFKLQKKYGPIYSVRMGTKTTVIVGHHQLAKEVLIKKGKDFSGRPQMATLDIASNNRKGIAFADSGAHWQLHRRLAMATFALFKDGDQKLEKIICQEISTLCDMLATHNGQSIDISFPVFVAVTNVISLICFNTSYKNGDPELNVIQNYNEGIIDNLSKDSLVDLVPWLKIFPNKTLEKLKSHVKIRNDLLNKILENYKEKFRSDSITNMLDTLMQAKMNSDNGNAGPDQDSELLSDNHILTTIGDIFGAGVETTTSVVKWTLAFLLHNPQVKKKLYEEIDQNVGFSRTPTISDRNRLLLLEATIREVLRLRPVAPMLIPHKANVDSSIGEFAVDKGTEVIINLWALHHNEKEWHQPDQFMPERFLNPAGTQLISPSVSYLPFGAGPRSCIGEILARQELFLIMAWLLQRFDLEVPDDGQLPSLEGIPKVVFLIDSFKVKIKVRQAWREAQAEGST
Kind of data set: Inhibition of human CYP17 expressed in Escherichia coli at 2000 nM using progesterone as substrate. To be noted: probe progesterone. The gist of the method: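 50,000 g sediment of homogenate from E. coli recombinantly expressing human CYP17; substrate progesterone at 25 µM; inhibitor tested at 2.0 µM.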

Data set [7] addresses T5, CYP19 (aromatase) (Homo sapiens, UniProt P11511).
T5 sequence (P11511 whole entry): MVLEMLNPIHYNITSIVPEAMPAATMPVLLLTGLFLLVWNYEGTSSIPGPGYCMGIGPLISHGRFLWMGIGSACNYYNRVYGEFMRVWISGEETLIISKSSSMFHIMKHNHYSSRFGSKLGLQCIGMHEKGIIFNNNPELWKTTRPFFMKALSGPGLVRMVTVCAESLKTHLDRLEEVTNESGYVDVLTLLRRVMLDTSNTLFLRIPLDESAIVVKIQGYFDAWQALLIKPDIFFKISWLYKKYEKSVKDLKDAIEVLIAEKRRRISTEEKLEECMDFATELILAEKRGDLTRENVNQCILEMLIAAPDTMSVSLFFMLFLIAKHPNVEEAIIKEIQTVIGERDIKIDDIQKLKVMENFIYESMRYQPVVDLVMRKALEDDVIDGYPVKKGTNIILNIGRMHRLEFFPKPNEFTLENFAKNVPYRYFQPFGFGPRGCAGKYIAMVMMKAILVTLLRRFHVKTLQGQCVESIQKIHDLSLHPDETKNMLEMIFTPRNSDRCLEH
As to the kind of experiment: Inhibition of human placental CYP19 at 500 nM using androstenedione as substrate. To be noted: human placental CYP19, probe androstenedione. In outline:
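Human placental CYP19 as enzyme source; substrate androstenedione at 500 nM.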

In the case of `Cc1ccc(C(=O)Nc2cccnc2)cc1`, the values for the inhibition at 0.5 µM in data set [1] and in data set [2] (probe 11-deoxycorticosterone) were 25% and 0%, respectively.

Turning to `O=C(Nc1cccnc1)c1ccc(OC(F)(F)F)cc1`, the inhibition at 0.5 µM in data set [1] and in data set [2] (probe 11-deoxycorticosterone) was 3% in each case.

Consider `O=C(Nc1cccnc1)c1cncc(Br)c1`, for which the inhibition at 0.5 µM in data set [1] was 29%; in data set [2] (probe 11-deoxycorticosterone), 0.4%.

In the case of `O=C(Nc1cccnc1)c1cccc(Cl)c1Cl`, the inhibition at 0.5 µM was determined as 51% in data set [1] and 4% in data set [2] (probe 11-deoxycorticosterone).

With `COc1ccc(C(=O)Nc2cccnc2)cc1OC`, the inhibition at 0.5 µM in data set [1] is 2%; in data set [2] (probe 11-deoxycorticosterone) it was 0.1%.

As for `COc1ccc(C(=O)Nc2cccnc2)cc1`, the inhibition at 0.5 µM in data set [1] amounted to 19%; in data set [2] (probe 11-deoxycorticosterone), 0%.

As a reminder, the IC50 is the concentration that inhibits the measured activity by half. Higher therefore signals weaker potency in that assay. Consider `O=C(Nc1cccnc1)c1ccc([N+](=O)[O-])cc1`, for which the inhibition at 0.5 µM in data set [1] came out at 64%; in data set [2] (probe 11-deoxycorticosterone) it was 0%; in data set [7] it was 0%. The half-maximal inhibitory concentration (IC50) in data set [3] was determined as 0.145 µM; in data set [4], 24.8 µM. Moreover, the Ratio IC50 in data set [5] worked out at 171. The inhibition at 2 µM in data set [6] came to 1%.

`O=C(Nc1cccnc1)c1ccc(F)c(F)c1`: the inhibition at 0.5 µM is 83% in data set [1], 6% in data set [2] (probe 11-deoxycorticosterone) and 0.5% in data set [7]. Moreover, the IC50 in data set [3] is 0.0535 µM; in data set [4] it was 5.92 µM. In addition, in data set [5], the Ratio IC50 was determined as 111. Moreover, the inhibition at 2 µM in data set [6] came out at 1%.

With `O=C(Nc1cccnc1)c1ccc(Cl)cc1`, the inhibition at 0.5 µM in data set [1] was 88%; in data set [2] (probe 11-deoxycorticosterone) it was 5%; in data set [7], 0%. Further, the IC50 in data set [3] stood at 0.065 µM; in data set [4], 10.2 µM. Moreover, the Ratio IC50 in data set [5] turned out to be 157. The compound further displayed an inhibition at 2 µM in data set [6] of 1.3%.

For `O=C(Nc1cccnc1)c1ccncc1`, the inhibition at 0.5 µM in data set [1] came out at 39%; in data set [2] (probe 11-deoxycorticosterone), 4%.

As for `O=C(Nc1cccnc1)c1ccccc1F`, the results for the inhibition at 0.5 µM in data set [1] and in data set [2] (probe 11-deoxycorticosterone) were 34% and 1%, respectively.

In the case of `O=C(Nc1cccnc1)c1ccc(F)cc1`, the inhibition at 0.5 µM in data set [1] is 86%; in data set [2] (probe 11-deoxycorticosterone) it was 7%; in data set [7] it was 1.1%. The IC50 in data set [3] amounted to 0.082 µM; in data set [4], 14.3 µM. For the same compound, in data set [5], the Ratio IC50 was determined as 174. Further, in data set [6], the inhibition at 2 µM worked out at 0.3%.

With `O=C(Nc1cccnc1)c1ccc(C(F)(F)F)cc1`, the inhibition at 0.5 µM in data set [1] and in data set [2] (probe 11-deoxycorticosterone) was 1% each time.

`O=C1CCc2cc(-c3cncc4ccccc34)ccc2N1` gave an inhibition at 0.5 µM in data set [2] (probe 11-deoxycorticosterone) of 91%.

Take `O=C(Nc1cccnc1)c1cccnc1`: the inhibition at 0.5 µM in data set [1] is 8%; in data set [2] (probe 11-deoxycorticosterone) it was 3%.

As for `O=C(Nc1cccnc1)c1ccccc1`, the inhibition at 0.5 µM in data set [1] turned out to be 30%; in data set [2] (probe 11-deoxycorticosterone), 2%.

For the compound `O=C(Nc1cccnc1)c1cccc(Cl)c1`, the inhibition at 0.5 µM in data set [1] is 26%; in data set [2] (probe 11-deoxycorticosterone), 0%.

For the compound `O=C(Nc1cccnc1)c1ccc(Br)cc1`, the inhibition at 0.5 µM was 64% in data set [1], 0% in data set [2] (v79) and 0.1% in data set [7]. Besides, the results for the IC50 in data set [3] and in data set [4] were 0.104 µM and 16.7 µM, respectively. For the same compound, the Ratio IC50 in data set [5] worked out at 161. Further, the inhibition at 2 µM in data set [6] is 4.3%.

As for `N#Cc1ccc(C(=O)Nc2cccnc2)cc1`, the inhibition at 0.5 µM in data set [1] worked out at 81%; in data set [2] (v79), 9%; in data set [7] it was 0.2%. The IC50 in data set [3] came to 0.078 µM; in data set [4] it was 7.5 µM. Besides, in data set [5], the Ratio IC50 stood at 96. The inhibition at 2 µM in data set [6] amounted to 0.2%.

As for `O=C(Nc1cccnc1)c1ccc(-c2ccccc2)cc1`, the inhibition at 0.5 µM in data set [1] is 6%; in data set [2] (probe 11-deoxycorticosterone) it was 0%.

With `CC(C)(C(=O)c1cccnc1)c1cccnc1` [METYRAPONE], the inhibition at 0.5 µM was 79% in data set [1], 94% in data set [2] (probe 11-deoxycorticosterone) and 0% in data set [7]. This compound returned an inhibition at 2 µM in data set [6] of 0%.

As to `O=C(Nc1cccnc1)c1cc(F)c(F)cc1F`, the inhibition at 0.5 µM in data set [1] was determined as 70%; in data set [2] (probe 11-deoxycorticosterone), 2%; in data set [7], 0%. Besides, the results for the IC50 in data set [3] and in data set [4] were 0.166 µM and 16.1 µM, respectively. The Ratio IC50 in data set [5] is 97. In data set [6], this compound displayed an inhibition at 2 µM of 0.6%.
